Measurements taken from ChEMBL document CHEMBL1208737, “Synthesis and in vitro evaluation of N-alkyl-3-hydroxy-3-(2-imino-3-methyl-5-oxoimidazolidin-4-yl)indolin-2-one analogs as potential anticancer agents” (2010).

Legend:
Assay type in all cases: functional
[1] = tested on: RXF 393; assay: Growth inhibition of human RXF393 cells by sulforhodamine B assay
Method in brief: (§1)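 Five-dose response testing across a 57-line human tumour panel (leukemia, non-small cell lung, colon, CNS, melanoma, ovarian, renal, prostate, breast), done after a single-dose primary screen run per the NCI method. Effect plotted against log10 molar drug concentration for each cell line. GI50 is the concentration giving a 50% reduction in net protein increase versus control cells.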

[2] = tested on: COLO 205; assay: Growth inhibition of human COLO205 cells by sulforhodamine B assay; method in brief: as §1
[3] = tested on: SF-295; assay: Growth inhibition of human SF295 cells by sulforhodamine B assay; method in brief: as §1
[4] = tested on: HCT-15; assay: Growth inhibition of human HCT15 cells by sulforhodamine B assay; method in brief: as §1
[5] = tested on: SK-MEL-2; assay: Growth inhibition of human SK-MEL-2 cells by sulforhodamine B assay; method in brief: as §1
[6] = tested on: NCI-H522; assay: Growth inhibition of human NCI-H522 cells by sulforhodamine B assay; method in brief: as §1
[7] = tested on: SNB-75; assay: Growth inhibition of human SNB75 cells by sulforhodamine B assay; method in brief: as §1
[8] = tested on: NCI-H226; assay: Growth inhibition of human NCI-H226 cells by sulforhodamine B assay; method in brief: as §1
[9] = tested on: TK-10; assay: Growth inhibition of human TK10 cells by sulforhodamine B assay
Method in brief: (§2)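 Part of a 57-line human tumour cell panel run at five doses. Growth effect was plotted against log10 molar drug concentration for each cell line. GI50 is the concentration giving a 50% reduction in net protein increase relative to untreated control cells, read from the dose-response curve.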

[10] = tested on: OVCAR-3; assay: Growth inhibition of human OVCAR-3 cells by sulforhodamine B assay; method in brief: as §1
[11] = tested on: KM12; assay: Growth inhibition of human KM12 cells by sulforhodamine B assay; method in brief: as §1
[12] = tested on: PC-3; assay: Growth inhibition of human PC3 cells by sulforhodamine B assay; method in brief: as §1
[13] = tested on: NCI-H23; assay: Growth inhibition of human NCI-H23 cells by sulforhodamine B assay; method in brief: as §1
[14] = tested on: HL-60(TB); assay: Growth inhibition of human HL-60(TB) cells by sulforhodamine B assay; method in brief: as §1
[15] = tested on: Malme-3M; assay: Growth inhibition of human MALME-3M cells by sulforhodamine B assay; method in brief: as §1
[16] = tested on: NCI-H460; assay: Growth inhibition of human NCI-H460 cells by sulforhodamine B assay; method in brief: as §1
[17] = tested on: HCT-116; assay: Growth inhibition of human HCT116 cells by sulforhodamine B assay; method in brief: as §1
[18] = tested on: UACC-257; assay: Growth inhibition of human UACC257 cells by sulforhodamine B assay; method in brief: as §2
[19] = tested on: HOP-62; assay: Growth inhibition of human HOP62 cells by sulforhodamine B assay; method in brief: as §1
[20] = tested on: MDA-MB-435; assay: Growth inhibition of human MDA-MB-435 cells by sulforhodamine B assay; method in brief: as §1
[21] = tested on: CAKI-1; assay: Growth inhibition of human Caki1 cells by sulforhodamine B assay; method in brief: as §1
[22] = tested on: NCI-H322M; assay: Growth inhibition of human NCI-H322M cells by sulforhodamine B assay; method in brief: as §1
[23] = Growth inhibition of human […] cells by sulforhodamine B assay; method in brief: as §1
[24] = tested on: SW-620; assay: Growth inhibition of human SW620 cells by sulforhodamine B assay; method in brief: as §1
[25] = tested on: SK-MEL-28; assay: Growth inhibition of human SK-MEL-28 cells by sulforhodamine B assay; method in brief: as §1
[26] = tested on: A498; assay: Growth inhibition of human A498 cells by sulforhodamine B assay; method in brief: as §1
[27] = tested on: HT-29; assay: Growth inhibition of human HT-29 cells by sulforhodamine B assay; method in brief: as §1
[28] = tested on: T47D; assay: Growth inhibition of human T47D cells by sulforhodamine B assay; method in brief: as §2
[29] = tested on: SF-268; assay: Growth inhibition of human SF268 cells by sulforhodamine B assay; method in brief: as §1
[30] = tested on: LOX IMVI; assay: Growth inhibition of human LOXIMVI cells by sulforhodamine B assay
Method in brief: (§3)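 Five-dose response testing across the 57-line human tumour panel. Growth effect was plotted against log10 drug concentration for each cell line. GI50 is the molar concentration giving a 50% reduction in net protein increase relative to untreated control cells. TGI (total growth inhibition) and LC50 (concentration lethal to 50% of cells) were read from the same curves.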

[31] = tested on: DU-145; assay: Growth inhibition of human DU145 cells by sulforhodamine B assay; method in brief: as §1
[32] = tested on: NCI/ADR-RES; assay: Growth inhibition of human NCI/ADR-RES cells by sulforhodamine B assay; method in brief: as §1
[33] = tested on: SF-539; assay: Growth inhibition of human SF539 cells by sulforhodamine B assay; method in brief: as §1
[34] = tested on: K562; assay: Growth inhibition of human K562 cells by sulforhodamine B assay; method in brief: as §1
[35] = tested on: A549; assay: Growth inhibition of human A549 cells by sulforhodamine B assay; method in brief: as §3
[36] = tested on: EKVX; assay: Growth inhibition of human EKVX cells by sulforhodamine B assay; method in brief: as §1
[37] = tested on: CCRF-CEM; assay: Growth inhibition of human CCRF-CEM cells by sulforhodamine B assay; method in brief: as §1
[38] = tested on: MCF7; assay: Growth inhibition of human MCF7 cells by sulforhodamine B assay; method in brief: as §1
[39] = tested on: SN12C; assay: Growth inhibition of human SN12C cells by sulforhodamine B assay; method in brief: as §1
[40] = tested on: IGROV-1; assay: Growth inhibition of human IGROV1 cells by sulforhodamine B assay; method in brief: as §1
[41] = tested on: UO-31; assay: Growth inhibition of human UO31 cells by sulforhodamine B assay; method in brief: as §2
[42] = tested on: OVCAR-8; assay: Growth inhibition of human OVCAR8 cells by sulforhodamine B assay; method in brief: as §1
[43] = tested on: SK-OV-3; assay: Growth inhibition of human SKOV3 cells by sulforhodamine B assay; method in brief: as §1
[44] = tested on: UACC-62; assay: Growth inhibition of human UACC62 cells by sulforhodamine B assay; method in brief: as §2
[45] = tested on: OVCAR-4; assay: Growth inhibition of human OVCAR4 cells by sulforhodamine B assay; method in brief: as §1
[46] = tested on: HCC 2998; assay: Growth inhibition of human HCC2998 cells by sulforhodamine B assay; method in brief: as §1
[47] = tested on: SNB-19; assay: Growth inhibition of human SNB19 cells by sulforhodamine B assay; method in brief: as §1
[48] = tested on: SK-MEL-5; assay: Growth inhibition of human SK-MEL-5 cells by sulforhodamine B assay; method in brief: as §1
[49] = tested on: M14; assay: Growth inhibition of human M14 cells by sulforhodamine B assay; method in brief: as §1
[50] = tested on: MDA-MB-231; assay: Growth inhibition of human MDA-MB-231 cells by sulforhodamine B assay; method in brief: as §1
[51] = tested on: 786-0; assay: Growth inhibition of human 786-0 cells by sulforhodamine B assay; method in brief: as §1
[52] = tested on: MDA-MB-468; assay: Growth inhibition of human MDA-MB-468 cells by sulforhodamine B assay; method in brief: as §1
[53] = tested on: ACHN; assay: Growth inhibition of human ACHN cells by sulforhodamine B assay; method in brief: as §1
[54] = tested on: OVCAR-5; assay: Growth inhibition of human OVCAR5 cells by sulforhodamine B assay; method in brief: as §1
[55] = tested on: BT-549; assay: Growth inhibition of human BT549 cells by sulforhodamine B assay; method in brief: as §1
[56] = tested on: MOLT-4; assay: Growth inhibition of human MOLT4 cells by sulforhodamine B assay; method in brief: as §1
[57] = Growth inhibition of human Hs 578T cells by sulforhodamine B assay; method in brief: as §1
[58] = read-out: LC50 (the source's name)

**Q.** Which results are given for `COc1ccc(CN2C(=O)C(O)(C3C(=O)NC(=N)N3C)c3ccccc32)cc1` (centres undefined)?
**A.** GI50 [1]: 7.4 µM; CC50 [1, 58]: > 100 µM; GI50 [2]: 19.9 µM; CC50 [2, 58]: > 100 µM; GI50 [3]: 26 µM; CC50 [3, 58]: > 100 µM; GI50 [4]: 11.8 µM; LC50 (concentration killing 50% of starting cells) [4]: > 100 µM; GI50 [5]: 95.2 µM; CC50 [5, 58]: > 100 µM; GI50 [6]: 3.65 µM; LC50 (concentration killing 50% of cells) [6]: > 100 µM; GI50 [7]: 28.8 µM; CC50 [7, 58]: > 100 µM; GI50 [8]: 38.4 µM; CC50 [8, 58]: > 100 µM; GI50 [9]: > 100 µM; CC50 [9, 58]: > 100 µM; GI50 [10]: 2.29 µM; CC50 [10, 58]: 30.1 µM; GI50 [11]: 2.87 µM; CC50 [11, 58]: 80.4 µM; GI50 [12]: 46.9 µM; CC50 [12, 58]: > 100 µM; GI50 [13]: 13.9 µM; LC50 [13]: > 100 µM; GI50 [14]: 4.91 µM; LC50 [14]: > 100 µM; GI50 [15]: 27.4 µM; CC50 [15, 58]: > 100 µM; GI50 [16]: 29 µM; LC50 [16]: > 100 µM; GI50 [17]: 2.4 µM; LC50 [17]: > 100 µM; GI50 [18]: 6.28 µM; LC50 [18]: > 100 µM; GI50 [19]: 4.31 µM; CC50 [19, 58]: > 100 µM; GI50 [20]: 10.6 µM; CC50 [20, 58]: > 100 µM; GI50 [21]: 53.9 µM; CC50 [21, 58]: > 100 µM; GI50 [22]: 41.1 µM; CC50 [22, 58]: > 100 µM; GI50 [23]: 2.87 µM; CC50 [23, 58]: > 100 µM; GI50 [24]: 4.12 µM; CC50 [24, 58]: > 100 µM; GI50 [25]: 36.9 µM; CC50 [25, 58]: > 100 µM; GI50 [26]: > 100 µM; CC50 [26, 58]: > 100 µM; GI50 [27]: 4.06 µM; LC50 [27]: > 100 µM; GI50 [28]: 32 µM; LC50 [28]: > 100 µM; GI50 [29]: 5 µM; CC50 [29, 58]: > 100 µM; GI50 [30]: 8.09 µM; CC50 [30, 58]: > 100 µM; GI50 [31]: 21.4 µM; CC50 [31, 58]: > 100 µM; GI50 [32]: 1.99 µM; CC50 [32, 58]: > 100 µM; GI50 [33]: 3.73 µM; CC50 [33, 58]: > 100 µM; GI50 [34]: 3.73 µM; CC50 [34, 58]: > 100 µM; GI50 [35]: 43.6 µM; LC50 [35]: > 100 µM; GI50 [36]: 71.7 µM; LC50 [36]: > 100 µM; GI50 [37]: 2.18 µM; CC50 [37, 58]: > 100 µM; GI50 [38]: 6.93 µM; LC50 (concentration killing 50% of starting cells) [38]: > 100 µM; GI50 [39]: > 100 µM; CC50 [39, 58]: > 100 µM; GI50 [40]: 3.26 µM; CC50 [40, 58]: > 100 µM; GI50 [41]: 83.2 µM; CC50 [41, 58]: > 100 µM; GI50 [42]: 3.52 µM; CC50 [42, 58]: > 100 µM; GI50 [43]: 45.5 µM; CC50 [43, 58]: > 100 µM; GI50 [44]: 27.7 µM; CC50 [44, 58]: > 100 µM; GI50 [45]: 7.13 µM; CC50 [45, 58]: > 100 µM; GI50 [46]: 12.8 µM; LC50 [46]: 63.9 µM; GI50 [47]: 30.6 µM; CC50 [47, 58]: > 100 µM; GI50 [48]: 37.3 µM; CC50 [48, 58]: > 100 µM; GI50 [49]: 4.93 µM; LC50 [49]: > 100 µM; GI50 [50]: 19.4 µM; CC50 [50, 58]: > 100 µM; GI50 [51]: 23 µM; CC50 [51, 58]: > 100 µM; GI50 [52]: 11.6 µM; LC50 (concentration causing 50% net cell kill) [52]: > 100 µM; GI50 [53]: > 100 µM; CC50 [53, 58]: > 100 µM; GI50 [54]: 42.1 µM; CC50 [54, 58]: > 100 µM; GI50 [55]: 8.45 µM; LC50 [55]: 97 µM; GI50 [56]: 4.79 µM; CC50 [56, 58]: > 100 µM; GI50 [57]: 60.3 µM; CC50 [57, 58]: > 100 µM
